Assay results: the RNAGym collection of RNA variant scans (doi:10.1002/anie.201605470)

B1: Osa-1-4 twister ribozyme (parent)
chain: CCGCCUAACACUGCCAAUGCCGGUCCCAAGCCCGGAUAAAAGUGGAGGGGGCGG

Variants of: B1
Assay: self-cleavage, relative activity (ratio to wild type); higher = more cleavage; co-transcriptional
In short: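 Values are relative activity: the fraction cleaved, normalised to wild type. A doped DNA template for a 54-nucleotide twister ribozyme from Oryza sativa had 97 % wild-type base and 1 % of each other base at the 48 positions downstream of the cleavage site. The RNA was transcribed in vitro for 2 h at 37 °C so that it could cleave itself co-transcriptionally, then sequenced deeply, with cleavage status scored from the presence or absence of upstream sequence in reads.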

Variant | self-cleavage
C14G C9A | 0.04
C14G C9G | 0.16
C14G C9U | 0.08
C14G C15A | 0.06
C14G C15G | 0.22
C14G C15U | 0.06
C14G C20A | 0.17
C14G C20G | 0.16
C14G C20U | 0.22
C14G C21A | 0.09
C14G C21G | 0.05
C14G C21U | 0.16
C14G C25A | 0.03
C14G C25G | 0.07
C14G C25U | 0.12
C14G C26A | 0.03
C14G C26G | 0.07
C14G C26U | 0.07
C14G C27A | 0.03
C14G C27G | 0.07
C14G C27U | 0.07
C14G C31A | 0.02
C14G C31G | 0.15
C14G C31U | 0.05

Variant | self-cleavage
C14G C32A | 0.03
C14G C32G | 0.08
C14G C32U | 0.04
C14G C33A | 0.04
C14G C33G | 0.05
C14G C33U | 0.07
C14G C52A | 0.14
C14G C52G | 0.13
C14G C52U | 0.18
C14G G13A | 0.07
C14G G13C | 0.01
C14G G13U | 0.05
C14G G19A | 0.24
C14G G19C | 0.04
C14G G19U | 0.08
C14G G22A | 0.07
C14G G22C | 0.07
C14G G22U | 0.07
C14G G23A | 0.08
C14G G23C | 0.04
C14G G23U | 0.03
C14G G30A | 0.07
C14G G30C | 0.64
C14G G30U | 0.14

Variant | self-cleavage
C14G G34A | 0.13
C14G G34C | 0.09
C14G G34U | 0.06
C14G G35A | 0.07
C14G G35C | 0.04
C14G G35U | 0.06
C14G G42A | 0.09
C14G G42C | 0.06
C14G G42U | 0.02
C14G G44A | 0.23
C14G G44C | 0.07
C14G G44U | 0.08
C14G G45A | 0.04
C14G G45C | 0.03
C14G G45U | 0.03
C14G G47A | 0.05
C14G G47C | 0.04
C14G G47U | 0.04
C14G G48A | 0.03
C14G G48C | 0.04
C14G G48U | 0.03
C14G G49A | 0.04
C14G G49C | 0.03
C14G G49U | 0.03

Variant | self-cleavage
C14G G50A | 0.13
C14G G50C | 0.08
C14G G50U | 0.1
C14G G51A | 0.08
C14G G51C | 0.04
C14G G51U | 0.04
C14G G53A | 0.09
C14G G53C | 0.04
C14G G53U | 0.06
C14G G54A | 0.1
C14G G54C | 0.06
C14G G54U | 0.3
C14G U12A | 0.09
C14G U12C | 0.09
C14G U12G | 0.06
C14G U18A | 0.16
C14G U18C | 0.15
C14G U18G | 0.27
C14G U24A | 0.04
C14G U24C | 0.04
C14G U24G | 0.02
C14G U37A | 0.27
C14G U37C | 0.19
C14G U37G | 0.25

Variant | self-cleavage
C14G U43A | 0.09
C14G U43C | 0.07
C14G U43G | 0.06
C14U | 0.63
C14U C9A | 0.12
C14U C9G | 0.2
C14U C9U | 0.41
C14U C15A | 0.08
C14U C15G | 0.07
C14U C15U | 0.09
C14U C20A | 0.51
C14U C20G | 0.05
C14U C20U | 0.48
C14U C21A | 0.12
C14U C21G | 0.06
C14U C21U | 0.39
C14U C25A | 0.06
C14U C25G | 0.06
C14U C25U | 0.1
C14U C26A | 0.03
C14U C26G | 0.07
C14U C26U | 0.11
C14U C27A | 0.05
C14U C27G | 0.06

Variant | self-cleavage
C14U C27U | 0.06
C14U C31A | 0.03
C14U C31G | 0.06
C14U C31U | 0.06
C14U C32A | 0.04
C14U C32G | 0.04
C14U C32U | 0.06
C14U C33A | 0.04
C14U C33G | 0.03
C14U C33U | 0.08
C14U C52A | 0.21
C14U C52G | 0.28
C14U C52U | 0.52
C14U G13A | 0.03
C14U G13C | 0.02
C14U G13U | 0.02
C14U G19A | 0.09
C14U G19C | 0.03
C14U G19U | 0.05
C14U G22A | 0.21
C14U G22C | 0.04
C14U G22U | 0.11
C14U G23A | 0.06
C14U G23C | 0.04

Variant | self-cleavage
C14U G23U | 0.03
C14U G30A | 0.79
C14U G30C | 0.03
C14U G30U | 0.03
C14U G34A | 0.15
C14U G34C | 0.08
C14U G34U | 0.11
C14U G35A | 0.43
C14U G35C | 0.07
C14U G35U | 0.21
C14U G42A | 0.09
C14U G42C | 0.06
C14U G42U | 0.03
C14U G44A | 0.59
C14U G44C | 0.33
C14U G44U | 0.14
C14U G45A | 0.04
C14U G45C | 0.04
C14U G45U | 0.06
C14U G47A | 0.07
C14U G47C | 0.06
C14U G47U | 0.06
C14U G48A | 0.05
C14U G48C | 0.05

Variant | self-cleavage
C14U G48U | 0.05
C14U G49A | 0.05
C14U G49C | 0.05
C14U G49U | 0.06
C14U G50A | 0.35
C14U G50C | 0.1
C14U G50U | 0.18
C14U G51A | 0.12
C14U G51C | 0.04
C14U G51U | 0.05
C14U G53A | 0.11
C14U G53C | 0.05
C14U G53U | 0.09
C14U G54A | 0.17
C14U G54C | 0.12
C14U G54U | 0.47
C14U U12A | 0.09
C14U U12C | 0.09
C14U U12G | 0.05
C14U U18A | 0.5
C14U U18C | 0.51
C14U U18G | 0.53
C14U U24A | 0.04
C14U U24C | 0.05

Variant | self-cleavage
C14U U24G | 0.02
C14U U37A | 0.5
C14U U37C | 0.57
C14U U37G | 0.74
C14U U43A | 0.12
C14U U43C | 0.09
C14U U43G | 0.09
C15A | 0.61
C15A C9A | 0.14
C15A C9G | 0.14
C15A C9U | 0.19
C15A C20A | 0.52
C15A C20G | 0.06
C15A C20U | 0.65
C15A C21A | 0.15
C15A C21G | 0.07
C15A C21U | 0.46
C15A C25A | 0.07
C15A C25G | 0.04
C15A C25U | 0.08
C15A C26A | 0.05
C15A C26G | 0.06
C15A C26U | 0.12
C15A C27A | 0.16

Variant | self-cleavage
C15A C27G | 0.04
C15A C27U | 0.07
C15A C31A | 0.03
C15A C31G | 0.05
C15A C31U | 0.09
C15A C32A | 0.08
C15A C32G | 0.07
C15A C32U | 0.07
C15A C33A | 0.07
C15A C33G | 0.03
C15A C33U | 0.09
C15A C52A | 0.23
C15A C52G | 0.32
C15A C52U | 0.57
C15A G13A | 0.04
C15A G13C | 0.04
C15A G13U | 0.02
C15A G19A | 0.92
C15A G19C | 0.38
C15A G19U | 0.82
C15A G22A | 0.2
C15A G22C | 0.03
C15A G22U | 0.09
C15A G23A | 0.08

Variant | self-cleavage
C15A G23C | 0.03
C15A G23U | 0.05
C15A G30A | 0.02
C15A G30C | 0.04
C15A G30U | 0.03
C15A G34A | 0.23
C15A G34C | 0.11
C15A G34U | 0.14
C15A G35A | 0.48
C15A G35C | 0.09
C15A G35U | 0.35
C15A G42A | 0.12
C15A G42C | 0.08
C15A G42U | 0.05
C15A G44A | 0.11
C15A G44C | 0.33
C15A G44U | 0.19
C15A G45A | 0.05
C15A G45C | 0.04
C15A G45U | 0.04
C15A G47A | 0.06
C15A G47C | 0.04
C15A G47U | 0.06
C15A G48A | 0.05

Variant | self-cleavage
C15A G48C | 0.04
C15A G48U | 0.04
C15A G49A | 0.05
C15A G49C | 0.04
C15A G49U | 0.05
C15A G50A | 0.38
C15A G50C | 0.14
C15A G50U | 0.23
C15A G51A | 0.1
C15A G51C | 0.04
C15A G51U | 0.07
C15A G53A | 0.14
C15A G53C | 0.06
C15A G53U | 0.1
C15A G54A | 0.19
C15A G54C | 0.11
C15A G54U | 0.43
C15A U12A | 0.11
C15A U12C | 0.07
C15A U12G | 0.15
C15A U18A | 0.51
C15A U18C | 0.58
C15A U18G | 0.49
C15A U24A | 0.05

Variant | self-cleavage
C15A U24C | 0.08
C15A U24G | 0.02
C15A U37A | 0.51
C15A U37C | 0.59
C15A U37G | 0.78
C15A U43A | 0.14
C15A U43C | 0.1
C15A U43G | 0.11
C15G | 0.54
C15G C9A | 0.06
C15G C9G | 0.66
C15G C9U | 0.11
C15G C20A | 0.54
C15G C20G | 0.08
C15G C20U | 0.69
C15G C21A | 0.11
C15G C21G | 0.05
C15G C21U | 0.42
C15G C25A | 0.05
C15G C25G | 0.07
C15G C25U | 0.12
C15G C26A | 0.04
C15G C26G | 0.11
C15G C26U | 0.11

Variant | self-cleavage
C15G C27A | 0.08
C15G C27G | 0.1
C15G C27U | 0.08
C15G C31A | 0.03
C15G C31G | 0.12
C15G C31U | 0.09
C15G C32A | 0.05
C15G C32G | 0.12
C15G C32U | 0.07
C15G C33A | 0.05
C15G C33G | 0.06
C15G C33U | 0.11
C15G C52A | 0.21
C15G C52G | 0.31
C15G C52U | 0.48
C15G G13A | 0.05
C15G G13C | 0.02
C15G G13U | 0.02
C15G G19A | 0.95
C15G G19C | 0.74
C15G G19U | 0.7
C15G G22A | 0.16
